According to the array DNA melting data of Ke et al. (doi:10.1101/2024.01.08.574731):

Key:
[1] = folding enthalpy; higher = less favourable; fluorescence melt of hairpins on a sequencing array, two-state fit; details: sodium 0.088 M
In short: (§1)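 Library hairpins on a sequenced MiSeq flow cell carried annealed Cy3 and quencher oligos, and their Cy3 fluorescence was imaged in 50 mM Na-HEPES pH 8.0 with 25 mM NaCl, in 2.5 °C steps up to 60 °C. Signals were normalised to Cy3 before quenching and to control constructs. Melting temperature and folding enthalpy were obtained from bootstrapped two-state fits, combined by inverse-variance weighting across four replicates, and the fitted temperatures were then raised by 9.35 °C to match UV melts.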

[2] = melting temperature; fluorescence melt of hairpins on a sequencing array, two-state fit, raised by 9.35 °C to match UV melts; details: sodium 0.088 M
In short: as §1

Row | Sequence | folding enthalpy [1] [kcal/mol] | Tm [2] [°C]
1 | GTAATTGGAAACAATCAC ((.((((....)))).)) | -11.6 | 27.4
2 | GCAGTTGGAAACAACTGC (((((((....))))))) | -63.5 | 62.5
3 | GTGGGGGGAAACCCCTAC ((.((((....)))).)) | -17.8 | 52.2
4 | GTGGCAGGAAACTGCTAC ((.((((....)))).)) | -26.4 | 53.1
5 | GTGAATGGAAACATTTGC (..((((....))))..) | -15.5 | 31.4
6 | GAGCTACCGAAAGGTCTC (((..(((....)))))) | -13.5 | 27.6
7 | GATCCAACTCTGGATC ((((((....)))))) | -30.9 | 49.2
8 | GCGAGGATTCGC ((((....)))) | -22.7 | 54.7
9 | GAGGTTGGAAACAACCCC (.(((((....))))).) | -13.2 | 40.5
10 | GATCAGCGTCCTGATC ((((((....)))))) | -32.4 | 49
11 | GAGCTGCGAAAGCACTC (((.(((....)))))) | -20.4 | 46.2
12 | ACTCGGAAACGAGT (((((....))))) | -20.8 | 52.3
13 | GTCACATCGAAAGATGAC (((..(((....)))))) | -12.8 | 30.2
14 | GCATTGGGAAACTGATGC ((((..(....)..)))) | -30 | 38.8
15 | GCTCTGACGAAAGTCAGC (((..(((....)))))) | -7.47 | 31.3
16 | GCTTCGTCGAAAGACAGC (((..(((....)))))) | -11.5 | 34.5
17 | GTAGTACGAAAGTATAC (((.(((....)))))) | -17.1 | 32
18 | GTAGGCGCGAAAGCGTAC (((..(((....)))))) | -9.85 | 34.9
19 | GTCTATCGAAAGATGGAC (((.(((....))).))) | -30.9 | 51.7
20 | GTTGGTCGAAAGACGAAC (((.(((....))).))) | -29.9 | 48.1
21 | GTTTCCCGAAAGGGGAAC (((.(((....))).))) | -36.2 | 56.1
22 | GTCAGGGGAAACCCTAAC ((.((((....)))).)) | -14.5 | 29.6
23 | GTTGTTGGAAACAACGAC ((.((((....)))).)) | -18.6 | 55.9
24 | GTTCCCGGAAACGGAAAC (((.(((....))).))) | -24.4 | 41.1

Row | Sequence | folding enthalpy [1] [kcal/mol] | Tm [2] [°C]
25 | GGAATATCGAAAGATTCC (((..(((....)))))) | -20 | 33.3
26 | GTCGCGGGAAACCGTGGC (.(.(((....))).).) | -28.5 | 50.3
27 | GATCTCGACCGAGATC ((((((....)))))) | -51.9 | 56.1
28 | GTTGAGCCGAAAGGCAAC (((..(((....)))))) | -10.6 | 38.8
29 | GAAGTGGGAAACCACCTC ((.((((....)))).)) | -13.7 | 32.2
30 | CGCGGAACTGTCCGCG ((((((....)))))) | -45.6 | 64.8
31 | GGGTTTGGAAACAAACCC (((((((....))))))) | -39.6 | 66.8
32 | GAGATTGGAAACAATTTC ((.((((....)))).)) | -17.9 | 32.4
33 | GGGTGAGGAAACTCATCC ((.((((....)))).)) | -43.1 | 49.2
34 | GCTGTATCGAAAGATAGC (((..(((....)))))) | -18.4 | 33.7
35 | GATCCGCACTCGGATC ((((((....)))))) | -41 | 56.5
36 | GACGCCGAAAGGCATGTC ((((((....)))..))) | -15.2 | 43.3
37 | GATCAAATGTTGATC ((((((...)))))) | -26.6 | 41.2
38 | GGCAGGGGAAACCCCACC ((..(((....)))..)) | -16.5 | 31.6
39 | GTAGTATCGAAAGATTAC (((..(((....)))))) | -12.9 | 26.1
40 | GATCCAAACTGGATC ((((((...)))))) | -43 | 50.4
41 | GATCCTACGGAGGATC ((((((....)))))) | -35 | 50.9
42 | GATCCGCGAAAGCGATC (((.(((....)))))) | -14 | 44.6
43 | GAGAGACCGAAAGGTCTC (((..(((....)))))) | -9.65 | 62.5
44 | GGAGCCGAAAGGCAGTCC ((((((....)))..))) | -13.2 | 36.1
45 | GATCCGCTGCCGGATC ((((((....)))))) | -36.4 | 57
46 | GAAACCGAAAGGTTGTTC ((((((....)))..))) | -13.7 | 36.8
47 | GCTTTCGCGAAAGCGAGC (((..(((....)))))) | -10.6 | 48.9
48 | GTCACCGAAAGGTTAGAC ((((((....)))..))) | -17.1 | 39.4

Row | Sequence | folding enthalpy [1] [kcal/mol] | Tm [2] [°C]
49 | GACGTGGGAAACCACACC (..((((....))))..) | -11.9 | 25.5
50 | GATGGCGAAAGCCTATC ((((((....))).))) | -12.7 | 44.3
51 | GCACATGGAAACATGTAC (.(((((....))))).) | -17 | 37.4
52 | GCAATAGGAAACTATTGC (((((((....))))))) | -45.8 | 56
53 | GGCGGCGAAAGCCGGGCC ((((((....)))..))) | -10.1 | 58.1
54 | GGTTAAGGAAACCTAACC (((((.(....).))))) | -25 | 35.2
55 | GCTACCCGAAAGGGAAGC (((.(((....))).))) | -32.5 | 58.6
56 | GATCAAGTCCTTGATC ((((((....)))))) | -38.2 | 49.7
57 | GTAGAGAAATCTAC (((((....))))) | -12.6 | 35.5
58 | GTGATTGGAAACGATCAC (((((.(....).))))) | -44.9 | 47.9
59 | GCTCCCCGAAAGGGCAGC (((.(((....))).))) | -21 | 48
60 | GTGCGCCGAAAGGCCCAC (((.(((....))).))) | -24.4 | 48.5
61 | GATCGCAGTGGCGATC ((((((....)))))) | -31.5 | 67.5
62 | GGTCCTGGAAACAGGACC (((((((....))))))) | -30.9 | 69.3
63 | GCGAGCACGAAAGTGCGC (((..(((....)))))) | -8.47 | 56.9
64 | GATCTTCGCGAAGATC ((((((....)))))) | -59 | 55.3
65 | GACGTTGGAAACGATGTC (((.(.(....).).))) | -16.9 | 33.4
66 | GGACGTCGAAAGACTCC (((.(((....)))))) | -23.8 | 51.2
67 | GCACTCGAAAGAGGGTGC ((((((....)))..))) | -31.5 | 50.8
68 | GATCTCACGTGAGATC ((((((....)))))) | -54.2 | 55.1
69 | GATCACTATGTGATC ((((((...)))))) | -38.8 | 61.1
70 | GTGCACGGAAACGCGCAC ((((.((....)).)))) | -49 | 57.7
71 | GATCACGCGTGTGATC ((((((....)))))) | -38.7 | 56.5
72 | GATCGACGCATCGATC ((((((....)))))) | -32.6 | 52.6

Row | Sequence | folding enthalpy [1] [kcal/mol] | Tm [2] [°C]
73 | GCGAGCAATCGC ((((....)))) | -23.8 | 62.2
74 | GGAATGGCGAAAGCCTCC (((..(((....)))))) | -10.2 | 36.7
75 | GAGCACGAAAGTGGCCTC ((((((....)))..))) | -14 | 42
76 | GGTCGCGAAAGCGTCACC ((((((....)))..))) | -13.3 | 40.1
77 | GTTGGTGGAAACACTAAC (((.(((....))).))) | -29.6 | 45
78 | GAATCAGGAAACTGACTC ((.((((....)))).)) | -17.3 | 28.7
79 | GCGCAGCCGAAAGGCCGC (((..(((....)))))) | -16.7 | 57.9
80 | GCGATGGTCGC ((((...)))) | -7.34 | 47.8
81 | GCGATTTCGAAAGAACGC (((..(((....)))))) | -24.2 | 36.9
82 | GCGCCGTCGAAAGACCGC (((..(((....)))))) | -23.1 | 50.8
83 | GCCGTCGAAAGACTGGGC ((((((....)))..))) | -26.4 | 53.7
84 | GATCACACCTGTGATC ((((((....)))))) | -47.3 | 57.2
85 | GCGTCTGGACGC ((((....)))) | -34.1 | 59.8
86 | GTGAGCGGAAACGCCCAC (((.(((....))).))) | -23.7 | 51.1
87 | GCGCGGCGAAAGCAGTGC ((.(.((....)).).)) | -29.1 | 65.5
88 | GCTTGGGGAAACTCAGGC ((.((.(....).)).)) | -18.2 | 36.6
89 | GCGGACACCGC ((((...)))) | -26.3 | 56.2
90 | GTCGATGGAAACGTCGAC (((((.(....).))))) | -37.6 | 54.8
91 | GCAATGCGAAAGCATCGC ((.((((....)))).)) | -21.4 | 58.1
92 | GCGTAACACGC ((((...)))) | -20.9 | 55.7
93 | GTATTGAAAAATAC (((((....))))) | -15.3 | 33.1
